Where two headings read alike, the source gives them in different places. Marks after values point to notes of the source that are not given here.
Legend:
[1] = assay type: in vivo, human; conditions: for AUC0–tz, gMean / Cmax, gMean / AUC(0-t) / AUC(0-inf) / Cmax / half-life: plasma; for AUC(0-t) / AUC(0-inf) / Cmax / half-life: male, human; for AUC(0-t): AUC0–tz; for AUC(0-inf): AUC0–∞; for AUC0–tz, Adjusted gMean Ratio (90% CI) / Cmax, Adjusted gMean Ratio (90% CI): probe drug + steady-state BI 425809 25 mg vs probe drug only
[2] = target: P-gp (Homo sapiens, UniProt P08183); assay type: in vitro ADME; conditions: Caco-2 cell monolayer; zosuquidar 1 μM, BI 425809 1-100 μM
P-gp, sequence (P08183 whole entry): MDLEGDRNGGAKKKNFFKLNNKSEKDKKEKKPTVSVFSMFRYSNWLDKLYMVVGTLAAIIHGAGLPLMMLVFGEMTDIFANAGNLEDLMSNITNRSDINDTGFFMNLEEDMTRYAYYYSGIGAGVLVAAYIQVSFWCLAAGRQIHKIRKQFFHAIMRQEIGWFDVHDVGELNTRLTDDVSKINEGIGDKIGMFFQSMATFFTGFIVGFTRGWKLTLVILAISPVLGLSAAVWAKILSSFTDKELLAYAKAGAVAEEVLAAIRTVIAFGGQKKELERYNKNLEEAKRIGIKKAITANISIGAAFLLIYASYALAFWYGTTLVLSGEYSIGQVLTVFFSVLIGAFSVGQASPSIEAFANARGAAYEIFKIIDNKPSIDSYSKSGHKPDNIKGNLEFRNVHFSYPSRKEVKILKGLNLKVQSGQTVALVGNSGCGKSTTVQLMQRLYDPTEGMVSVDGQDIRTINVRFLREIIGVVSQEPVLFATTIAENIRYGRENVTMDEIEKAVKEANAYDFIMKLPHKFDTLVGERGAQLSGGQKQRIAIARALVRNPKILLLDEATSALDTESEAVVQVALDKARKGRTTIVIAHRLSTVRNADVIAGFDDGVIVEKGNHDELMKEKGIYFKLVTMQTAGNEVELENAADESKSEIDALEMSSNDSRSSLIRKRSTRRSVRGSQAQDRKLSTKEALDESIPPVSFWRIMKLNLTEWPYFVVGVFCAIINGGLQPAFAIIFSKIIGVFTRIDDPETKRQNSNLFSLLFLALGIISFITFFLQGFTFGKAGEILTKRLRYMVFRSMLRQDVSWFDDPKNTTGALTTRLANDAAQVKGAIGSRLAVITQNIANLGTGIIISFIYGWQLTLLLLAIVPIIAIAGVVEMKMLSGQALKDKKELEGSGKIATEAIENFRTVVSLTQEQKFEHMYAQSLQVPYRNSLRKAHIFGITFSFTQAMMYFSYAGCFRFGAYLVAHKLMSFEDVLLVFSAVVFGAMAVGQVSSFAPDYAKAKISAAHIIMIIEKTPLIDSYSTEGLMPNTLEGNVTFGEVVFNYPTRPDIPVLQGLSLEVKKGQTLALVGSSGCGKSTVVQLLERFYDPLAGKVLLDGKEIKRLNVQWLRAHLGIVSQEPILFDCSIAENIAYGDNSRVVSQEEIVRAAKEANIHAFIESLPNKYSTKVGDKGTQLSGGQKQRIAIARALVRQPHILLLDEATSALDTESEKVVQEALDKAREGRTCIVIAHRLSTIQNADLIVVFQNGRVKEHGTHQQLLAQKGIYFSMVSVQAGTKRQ
Method in brief: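 Bidirectional Caco-2 monolayer transport in HBSS with 15 mM HEPES, pH 7.4, after 30 min equilibration. [³H]digoxin (1 μM) went in the donor side, and test compound (1–100 μM) or zosuquidar (1 μM) on both sides. After 30 min preincubation, sampling ran to 90 min and was read by scintillation counting. Papp gave the B-to-A/A-to-B efflux ratio, and IC50 with slope factor came from nonlinear regression of efflux ratio against inhibitor concentration.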

[3] = +BI 425809 25 mg at steady state
[4] = Probe Drug + BI 425809 25 mg once daily at steady state, healthy males
[5] = probe drug alone (cocktail or digoxin alone)
[6] = arithmetic mean (SD), +BI 425809 25 mg at steady state
[7] = gMean, Probe Drug + BI 425809 25 mg once daily at steady state, healthy males
[8] = gMean, Probe Drug Only, healthy males

| SMILES | AUC0–tz, arithmetic mean (SD) [1, 3] | AUC0–∞, arithmetic mean (SD) [1, 3] | AUC0–tz, gMean [1, 4] | Cmax, gMean [1, 4] [ng/mL] | AUC0–tz, gMean ([1]; Probe Drug Only, healthy males) | AUC0–tz, arithmetic mean (SD) [1, 5] | AUC0–∞, arithmetic mean (SD) [1, 5] | AUC(0-t) [1, 6] [ng·h/mL] | AUC(0-t) [1, 7] [ng·h/mL] | AUC(0-t) [1, 8] [ng·h/mL] | AUC(0-inf) [1, 6] [ng·h/mL] | Cmax [1, 6] [ng/mL] | Cmax [1, 7] [ng/mL] | Cmax [1, 8] [ng/mL] | AUC0–tz, Adjusted gMean Ratio (90% CI) [1] | Cmax, Adjusted gMean Ratio (90% CI) [1] | Cmax, arithmetic mean (SD) [1, 5] | Cmax, gMean ([1]; Probe Drug Only, healthy males) [ng/mL] | further results |
| --- | --- | --- | --- | --- | --- | --- | --- | --- | --- | --- | --- | --- | --- | --- | --- | --- | --- | --- | --- |
| CC(=O)C[C@@H](c1ccccc1)c1c(O)c2ccccc2oc1=O [S-warfarin] | 15,600.0 (3590.0) ng⋅h/mL | 17,000.0 (3880.0) ng⋅h/mL | 15,205.1 ng⋅h/mL | 553.7 | 15,107.9 ng⋅h/mL | 15,400.0 (3480.0) ng⋅h/mL | 16,900.0 (3870.0) ng⋅h/mL | – | – | – | – | – | – | – | – | – | – | – | – |
| Cc1ncc2n1-c1ccc(Cl)cc1C(c1ccccc1F)=NC2 [Midazolam, midazolam] | – | – | – | – | – | – | – | 16.7 | 16.6 | 23.5 | 17.4 | 6.9 | 6.6 | 8.5 | 70.6 (63.9–78.1) % | 77.6 (67.3–89.4) % | 9.03 (3.3)* ng/mL | – | decrease of the adjusted gMean ratio ([1]; BI 425809 25 mg once daily): 29.4%; half-life ([1]; t1/2, gMean (geometric coefficient of variation), on a background of steady-state BI 425809): 2.8 h; t1/2, gMean (geometric coefficient of variation) ([1]; midazolam alone): 3.3 [22.8] hours; AUC0–tz, Adjusted gMean Ratio (90% CI) ([1]; listed as midazolam): 70.6%; Cmax, Adjusted gMean Ratio (90% CI) ([1]; listed as midazolam): 77.6% |
| COc1ccc2[nH]c([S+]([O-])Cc3ncc(C)c(OC)c3C)nc2c1 (centres unmarked) [Omeprazole, omeprazole] | 604.0 (733.0) ng⋅h/mL | – | – | – | – | – | – | – | 430 | 483 | 609 | 257 | 225 | 220 | – | – | – | – | – |
| O[C@@H](COc1cccc2ncccc12)CN1CCN([C@@H]2c3ccccc3[C@@H]3[C@H](c4ccccc42)C3(F)F)CC1 [zosuquidar] | – | – | – | – | – | – | – | – | – | – | – | – | – | – | – | – | – | – | effect on P-gp-mediated transcellular transport of digoxin (in words) [2]: inhibited |
| C[C@H]1O[C@@H](O[C@H]2[C@@H](O)C[C@H](O[C@H]3[C@@H](O)C[C@H](O[C@H]4CC[C@@]5(C)[C@H](CC[C@@H]6[C@@H]5C[C@@H](O)[C@]5(C)[C@@H](C7=CC(=O)OC7)CC[C@]65O)C4)O[C@@H]3C)O[C@@H]2C)C[C@H](O)[C@@H]1O [Digoxin, digoxin] | – | – | – | 1.1 | – | – | – | 10 | 9.5 | 9.7 | 20.1 | – | – | – | 97.9 (86.6–110.6) % | 100.6 (86.9–116.5) % | 1.1 (0.3) ng/mL | 1.1 | Cmax, arithmetic mean (SD) [1, 3]: 1.1 (0.3) ng/mL; half-life ([1]; t1/2, arithmetic mean (SD), +BI 425809 25 mg at steady state): 54.2 h; adjusted gMean ratios for AUC0–tz and Cmax (in words) ([1]; presence vs absence of steady-state BI 425809): within ±4% of 100% |
| CC(=O)C[C@H](c1ccccc1)c1c(O)c2ccccc2oc1=O [R-warfarin] | 23,000.0 (5360.0) ng⋅h/mL | 27,500.0 (7200.0) ng⋅h/mL | 22,457.1 ng⋅h/mL | 541.8 | 22,615.1 ng⋅h/mL | 23,000.0 (4860.0) ng⋅h/mL | 27,900.0 (6680.0) ng⋅h/mL | – | – | – | – | – | – | – | – | – | – | 525.0 | – |
